≈ marks a conversion by molar mass, not a printed value.
Tests used:
Format in all cases: functional
Staphylococcus aureus = experiment: Antibacterial activity against Staphylococcus aureus ATCC 29213
Escherichia coli = experiment: Antibacterial activity against Escherichia coli ATCC 25922
Aspergillus niger = experiment: Antifungal activity against Aspergillus niger KCTC 1231 after 2 days; details: KCTC 1231, 48 h
Cryptococcus neoformans = experiment: Antifungal activity against Cryptococcus neoformans KCCM 50564 after 1 day; details: KCCM 50564, 24 h
Pichia kudriavzevii = experiment: Antifungal activity against Candida krusei KCCM 11655 after 1 day; details: KCCM 11655, 24 h
Aspergillus flavus = experiment: Antifungal activity against Aspergillus flavus KCCM 11899 after 2 days; details: KCCM 11899, 48 h
[1] = test system: Mycobacterium tuberculosis; experiment: Antitubercular activity against Mycobacterium tuberculosis H37Rv ATCC 27294 after 7 days by BACTEC method; details: H37Rv ATCC 27294, 168 h
How it was run: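 Screened in vitro against M. tuberculosis H37Rv in a modified BACTEC 460 radiometric system. Test compound stocks were made at 1 mg/ml in DMSO and filter-sterilised through 0.22 µm PTFE filters. MIC was read, with rifampin as the reference agent.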

Row | Structure (SMILES) | MIC (Staphylococcus aureus) [µg/mL] | MIC (Escherichia coli) [µg/mL] | MIC (Aspergillus niger) [µg/mL] | MIC (Cryptococcus neoformans) [µg/mL] | MIC (Pichia kudriavzevii) [µg/mL] | MIC (Aspergillus flavus) [µg/mL] | MIC [1] [µg/mL]
1 | COc1c(N2C[C@@H]3CCCN[C@@H]3C2)c(F)cc2c(=O)c(C(=O)O)cn(C3CC3)c12 [MOXIFLOXACIN] | 0.06 (≈ 0.149 µM) | 0.015 (≈ 0.0374 µM) |  |  |  |  | 
2 | Nc1nc(=O)[nH]cc1F [FLUCYTOSINE] |  |  | 6.3 (≈ 48.8 µM) | 6.3 (≈ 48.8 µM) | 6.3 (≈ 48.8 µM) | 25 (≈ 194 µM) | 
3 | O=C(NN1C(=O)[C@H](Cl)[C@H]1c1cccc([N+](=O)[O-])c1)c1cc(-c2ccc(Cl)cc2)n[nH]1 (racemic) | 1.2 (≈ 2.69 µM) | 0.33 (≈ 0.739 µM) | 12.5 (≈ 28 µM) | 50 (≈ 112 µM) | 100 (≈ 224 µM) | 50 (≈ 112 µM) | 1.99 (≈ 4.46 µM)
4 | O=C(N/N=C/c1cccc([N+](=O)[O-])c1)c1cc(-c2ccc(Cl)cc2)n[nH]1 | 1.5 (≈ 4.06 µM) | 0.13 (≈ 0.352 µM) | 25 (≈ 67.6 µM) | 1.6 (≈ 4.33 µM) | 25 (≈ 67.6 µM) | 12.5 (≈ 33.8 µM) | > 5
5 | OC(Cn1cncn1)(Cn1cncn1)c1ccc(F)cc1F [FLUCONAZOLE] |  |  | 6.3 (≈ 20.6 µM) | 6.3 (≈ 20.6 µM) | 25 (≈ 81.6 µM) | 25 (≈ 81.6 µM) | 
6 | O=C(N/N=C/c1ccccc1O)c1cc(-c2ccc(Cl)cc2)n[nH]1 | 0.4 (≈ 1.17 µM) | 0.015 (≈ 0.044 µM) | 100 (≈ 293 µM) | 25 (≈ 73.4 µM) | 50 (≈ 147 µM) | 6.3 (≈ 18.5 µM) | 1.1 (≈ 3.23 µM)
7 | COc1ccc(C2SCC(=O)N2NC(=O)c2cc(-c3ccc(Cl)cc3)n[nH]2)cc1OC (racemic) | 0.06 (≈ 0.131 µM) | 0.2 (≈ 0.436 µM) | 6.3 (≈ 13.7 µM) | 50 (≈ 109 µM) | 12.5 (≈ 27.2 µM) | 12.5 (≈ 27.2 µM) | 1.2 (≈ 2.61 µM)
8 | O=C(NN1C(=O)CSC1c1ccc(O)cc1)c1cc(-c2ccc(Cl)cc2)n[nH]1 (single isomer, unassigned; (+)) | 0.125 (≈ 0.301 µM) | 0.017 (≈ 0.041 µM) | 1.6 (≈ 3.86 µM) | 1.6 (≈ 3.86 µM) | 50 (≈ 121 µM) | 12.5 (≈ 30.1 µM) | 0.39 (≈ 0.94 µM)
9 | COc1cc(C2SCC(=O)N2NC(=O)c2cc(-c3ccc(Cl)cc3)n[nH]2)ccc1O (racemic) | 0.15 (≈ 0.337 µM) | 0.05 (≈ 0.112 µM) | 1.6 (≈ 3.6 µM) | 1.6 (≈ 3.6 µM) | 12.5 (≈ 28.1 µM) | 12.5 (≈ 28.1 µM) | 0.65 (≈ 1.46 µM)
10 | O=C(NN1C(=O)CSC1c1ccccc1O)c1cc(-c2ccc(Cl)cc2)n[nH]1 (racemic) | 0.06 (≈ 0.145 µM) | 0.028 (≈ 0.0675 µM) | 6.3 (≈ 15.2 µM) | 6.3 (≈ 15.2 µM) | 12.5 (≈ 30.1 µM) | 12.5 (≈ 30.1 µM) | 0.5 (≈ 1.21 µM)
11 | COc1cc(/C=N/NC(=O)c2cc(-c3ccc(Cl)cc3)n[nH]2)ccc1O | 0.12 (≈ 0.324 µM) | 0.017 (≈ 0.0458 µM) | 25 (≈ 67.4 µM) | 1.6 (≈ 4.32 µM) | 12.5 (≈ 33.7 µM) | 12.5 (≈ 33.7 µM) | 0.55 (≈ 1.48 µM)
12 | O=C(NN1C(=O)CSC1c1ccccc1)c1cc(-c2ccc(Cl)cc2)n[nH]1 (racemic) | 0.91 (≈ 2.28 µM) | 0.28 (≈ 0.702 µM) | 25 (≈ 62.7 µM) | 12.5 (≈ 31.3 µM) | 50 (≈ 125 µM) | 12.5 (≈ 31.3 µM) | 3.15 (≈ 7.9 µM)
13 | O=C(N/N=C/c1ccc(Cl)cc1)c1cc(-c2ccc(Cl)cc2)n[nH]1 | 0.12 (≈ 0.334 µM) | 0.012 (≈ 0.0334 µM) | 12.5 (≈ 34.8 µM) | 1.6 (≈ 4.45 µM) | 12.5 (≈ 34.8 µM) | 25 (≈ 69.6 µM) | 1.1 (≈ 3.06 µM)
14 | O=C(NN1C(=O)CSC1c1ccc(Cl)cc1)c1cc(-c2ccc(Cl)cc2)n[nH]1 (racemic) | 0.048 (≈ 0.111 µM) | 0.022 (≈ 0.0508 µM) | 12.5 (≈ 28.8 µM) | 12.5 (≈ 28.8 µM) | 25 (≈ 57.7 µM) | 6.3 (≈ 14.5 µM) | 1.15 (≈ 2.65 µM)
15 | O=C(NN1C(=O)[C@H](Cl)[C@H]1c1ccccc1[N+](=O)[O-])c1cc(-c2ccc(Cl)cc2)n[nH]1 (racemic) | 6 (≈ 13.4 µM) | 0.5 (≈ 1.12 µM) | 100 (≈ 224 µM) | 50 (≈ 112 µM) | 12.5 (≈ 28 µM) | 50 (≈ 112 µM) | 1.9 (≈ 4.26 µM)
16 | O=C(N/N=C/c1ccccc1[N+](=O)[O-])c1cc(-c2ccc(Cl)cc2)n[nH]1 | 8 (≈ 21.6 µM) | 8 (≈ 21.6 µM) | 3.2 (≈ 8.65 µM) | 1.6 (≈ 4.33 µM) | 100 (≈ 270 µM) | 25 (≈ 67.6 µM) | > 5
17 | O=C(N/N=C/c1ccc(O)cc1)c1cc(-c2ccc(Cl)cc2)n[nH]1 | 0.35 (≈ 1.03 µM) | 0.012 (≈ 0.0352 µM) | 12.5 (≈ 36.7 µM) | 50 (≈ 147 µM) | 100 (≈ 293 µM) | 50 (≈ 147 µM) | 1.1 (≈ 3.23 µM)
18 | O=C(NN1C(=O)[C@H](Cl)[C@H]1c1ccc(O)cc1)c1cc(-c2ccc(Cl)cc2)n[nH]1 (racemic) | 0.04 (≈ 0.0959 µM) | 0.01 (≈ 0.024 µM) | 1.6 (≈ 3.83 µM) | 3.2 (≈ 7.67 µM) | 25 (≈ 59.9 µM) | 12.5 (≈ 30 µM) | 0.6 (≈ 1.44 µM)
19 | O=C(NN1C(=O)CSC1c1ccccc1[N+](=O)[O-])c1cc(-c2ccc(Cl)cc2)n[nH]1 (racemic) | 2 (≈ 4.51 µM) | 0.1 (≈ 0.225 µM) | 50 (≈ 113 µM) | 3.2 (≈ 7.21 µM) | 25 (≈ 56.3 µM) | 50 (≈ 113 µM) | 4 (≈ 9.01 µM)
20 | COc1ccc(C2SCC(=O)N2NC(=O)c2cc(-c3ccc(Cl)cc3)n[nH]2)cc1 (racemic) | 0.5 (≈ 1.17 µM) | 0.04 (≈ 0.0933 µM) | 3.2 (≈ 7.46 µM) | 12.5 (≈ 29.1 µM) | 50 (≈ 117 µM) | 25 (≈ 58.3 µM) | 0.65 (≈ 1.52 µM)
21 | COc1ccc(/C=N/NC(=O)c2cc(-c3ccc(Cl)cc3)n[nH]2)cc1 | 0.18 (≈ 0.507 µM) | 0.01 (≈ 0.0282 µM) | 12.5 (≈ 35.2 µM) | 50 (≈ 141 µM) | 100 (≈ 282 µM) | 100 (≈ 282 µM) | 0.85 (≈ 2.4 µM)
22 | O=C(NN1C(=O)CSC1c1cccc([N+](=O)[O-])c1)c1cc(-c2ccc(Cl)cc2)n[nH]1 (racemic) | 8 (≈ 18 µM) | 0.6 (≈ 1.35 µM) | 25 (≈ 56.3 µM) | 100 (≈ 225 µM) | 50 (≈ 113 µM) | 100 (≈ 225 µM) | 2 (≈ 4.51 µM)
23 | O=C(N/N=C/c1ccccc1Cl)c1cc(-c2ccc(Cl)cc2)n[nH]1 | 0.21 (≈ 0.585 µM) | 0.014 (≈ 0.039 µM) | 12.5 (≈ 34.8 µM) | 3.2 (≈ 8.91 µM) | 12.5 (≈ 34.8 µM) | 25 (≈ 69.6 µM) | 0.36 (≈ 1 µM)
24 | COc1ccc([C@@H]2[C@@H](Cl)C(=O)N2NC(=O)c2cc(-c3ccc(Cl)cc3)n[nH]2)cc1 (racemic) | 0.0025 (≈ 0.0058 µM) | 0.06 (≈ 0.139 µM) | 3.2 (≈ 7.42 µM) | 1.6 (≈ 3.71 µM) | 12.5 (≈ 29 µM) | 12.5 (≈ 29 µM) | 1.2 (≈ 2.78 µM)
25 | O=C(NN1C(=O)[C@H](Cl)[C@H]1c1ccccc1Cl)c1cc(-c2ccc(Cl)cc2)n[nH]1 (racemic) | 0.034 (≈ 0.078 µM) | 0.031 (≈ 0.0712 µM) | 12.5 (≈ 28.7 µM) | 6.3 (≈ 14.5 µM) | 1.6 (≈ 3.67 µM) | 12.5 (≈ 28.7 µM) | 0.55 (≈ 1.26 µM)
26 | COc1ccc(/C=N/NC(=O)c2cc(-c3ccc(Cl)cc3)n[nH]2)cc1OC | 0.25 (≈ 0.65 µM) | 4 (≈ 10.4 µM) | 25 (≈ 65 µM) | 12.5 (≈ 32.5 µM) | 50 (≈ 130 µM) | 12.5 (≈ 32.5 µM) | 0.37 (≈ 0.961 µM)
27 | O=C(N/N=C/c1ccccc1)c1cc(-c2ccc(Cl)cc2)n[nH]1 | 4 (≈ 12.3 µM) | 1 (≈ 3.08 µM) | 50 (≈ 154 µM) | 1.6 (≈ 4.93 µM) | 12.5 (≈ 38.5 µM) | 3.2 (≈ 9.85 µM) | > 5
28 | O=C(O)c1cn(C2CC2)c2cc(N3CCNCC3)c(F)cc2c1=O [CIPROFLOXACIN] | 0.25 (≈ 0.754 µM) |  |  |  |  |  | 
29 | CO[C@H]1/C=C/O[C@@]2(C)Oc3c(C)c(O)c4c(O)c(c(/C=N/N5CCN(C)CC5)c(O)c4c3C2=O)NC(=O)/C(C)=C\C=C\[C@H](C)[C@H](O)[C@@H](C)[C@@H](O)[C@@H](C)[C@H](OC(C)=O)[C@@H]1C [RIFAMPIN] |  |  |  |  |  |  | 0.125 (≈ 0.152 µM)

From ChEMBL document CHEMBL2057135, “Synthesis, antitubercular and antimicrobial evaluation of 3-(4-chlorophenyl)-4-substituted pyrazole derivatives” (2012)
